In the M2OR odorant receptor database:

Columns and labels:
Conditions in all cases: stereoisomer not certain
OR5D13 (Homo sapiens) = OR5D13 (Homo sapiens) (UniProt Q8NGL4)
Method in brief: (§1)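 Values were gathered from published papers (main text and supplementary material), with extra details requested from the original authors when needed, and checked for typos and inconsistencies. Each receptor–molecule pair is called responsive (active) if the original authors judged the measured signal statistically different from baseline, and non-responsive (inactive) otherwise. Assay methods varied by source, often transient mammalian cell-line luciferase assays. Recorded details include cell line, G-protein, co-transfected protein and tags.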

OR5D14 (Homo sapiens) = OR5D14 (Homo sapiens) (UniProt Q8NGL3)
Method in brief: as §1

OR5D16 (Homo sapiens) = OR5D16 (Homo sapiens) (UniProt Q8NGK9)
Method in brief: as §1

OR5D18 (Homo sapiens) = OR5D18 (Homo sapiens) (UniProt Q8NGL1)
Method in brief: as §1

OR5DD C62Y = test system: OR5DD C62Y
Method in brief: as §1

OR5DE S249A L290P = test system: OR5DE S249A L290P
Method in brief: as §1

OR5DG A156T = test system: OR5DG A156T
Method in brief: as §1

OR5DI = test system: OR5DI
Method in brief: as §1

OR5F1 (Homo sapiens) = OR5F1 (Homo sapiens) (UniProt O95221)
Method in brief: as §1

OR5F1 = test system: OR5F1
Method in brief: as §1

OR5H1 (Homo sapiens) = OR5H1 (Homo sapiens) (UniProt A6NKK0)
Method in brief: as §1

OR5H1 F17L A30T H56Q = test system: OR5H1 F17L A30T H56Q
Method in brief: as §1

OR5H1 T181N = test system: OR5H1 T181N
Method in brief: as §1

OR5H14 (Homo sapiens) = OR5H14 (Homo sapiens) (UniProt A6NHG9)
Method in brief: as §1

OR5H15 (Homo sapiens) = OR5H15 (Homo sapiens) (UniProt A6NDH6)
Method in brief: as §1

OR5H1 = test system: OR5H1
Method in brief: as §1

OR5H2 = test system: OR5H2
Method in brief: as §1

OR5H6 (Homo sapiens) = OR5H6 (Homo sapiens) (UniProt Q8NGV6)
Method in brief: as §1

OR5G3 (Homo sapiens) = OR5G3 (Homo sapiens) (UniProt P0C626)
Method in brief: as §1

OR5H8 (Homo sapiens) = OR5H8 (Homo sapiens) (UniProt P0DN80)
Method in brief: as §1

Measured: odorant receptor agonist call

OR5D16 (Homo sapiens), sequence (Q8NGK9 whole entry): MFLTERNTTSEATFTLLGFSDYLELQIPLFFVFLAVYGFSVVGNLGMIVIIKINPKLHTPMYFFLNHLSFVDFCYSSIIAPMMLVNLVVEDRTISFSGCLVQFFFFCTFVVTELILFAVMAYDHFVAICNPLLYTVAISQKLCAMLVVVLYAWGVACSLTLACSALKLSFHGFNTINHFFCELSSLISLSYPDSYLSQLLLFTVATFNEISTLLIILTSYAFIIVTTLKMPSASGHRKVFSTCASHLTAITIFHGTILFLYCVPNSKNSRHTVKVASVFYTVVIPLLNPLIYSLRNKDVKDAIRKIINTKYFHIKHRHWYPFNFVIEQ
OR5H2, sequence (as listed by the source): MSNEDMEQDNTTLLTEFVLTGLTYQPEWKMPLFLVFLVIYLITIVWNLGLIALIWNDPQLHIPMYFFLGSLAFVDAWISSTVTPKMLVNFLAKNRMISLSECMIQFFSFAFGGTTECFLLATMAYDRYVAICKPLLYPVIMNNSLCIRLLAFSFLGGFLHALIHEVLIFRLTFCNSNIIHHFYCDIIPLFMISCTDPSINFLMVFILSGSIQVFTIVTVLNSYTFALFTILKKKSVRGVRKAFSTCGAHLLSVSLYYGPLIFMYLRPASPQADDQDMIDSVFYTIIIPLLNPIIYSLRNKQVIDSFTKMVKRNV
OR5H6 (Homo sapiens), sequence (Q8NGV6 whole entry): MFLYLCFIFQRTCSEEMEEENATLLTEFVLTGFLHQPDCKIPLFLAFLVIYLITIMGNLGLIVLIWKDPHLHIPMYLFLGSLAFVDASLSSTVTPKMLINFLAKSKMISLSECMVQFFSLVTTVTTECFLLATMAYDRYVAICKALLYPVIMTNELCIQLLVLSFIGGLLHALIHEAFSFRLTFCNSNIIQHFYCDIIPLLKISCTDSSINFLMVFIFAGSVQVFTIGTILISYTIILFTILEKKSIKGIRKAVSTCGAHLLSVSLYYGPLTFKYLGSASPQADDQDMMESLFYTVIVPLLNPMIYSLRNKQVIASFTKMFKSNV
OR5D18 (Homo sapiens), sequence (Q8NGL1 whole entry): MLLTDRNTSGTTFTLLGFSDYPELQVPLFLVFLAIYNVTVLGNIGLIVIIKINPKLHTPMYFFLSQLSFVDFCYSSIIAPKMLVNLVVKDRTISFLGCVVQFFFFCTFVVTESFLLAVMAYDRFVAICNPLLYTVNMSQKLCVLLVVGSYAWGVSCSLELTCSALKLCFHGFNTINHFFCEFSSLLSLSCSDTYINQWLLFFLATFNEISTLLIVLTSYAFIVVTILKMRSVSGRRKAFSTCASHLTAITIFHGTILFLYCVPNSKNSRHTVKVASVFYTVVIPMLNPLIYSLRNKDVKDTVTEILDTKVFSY
OR5D14 (Homo sapiens), sequence (Q8NGL3 whole entry): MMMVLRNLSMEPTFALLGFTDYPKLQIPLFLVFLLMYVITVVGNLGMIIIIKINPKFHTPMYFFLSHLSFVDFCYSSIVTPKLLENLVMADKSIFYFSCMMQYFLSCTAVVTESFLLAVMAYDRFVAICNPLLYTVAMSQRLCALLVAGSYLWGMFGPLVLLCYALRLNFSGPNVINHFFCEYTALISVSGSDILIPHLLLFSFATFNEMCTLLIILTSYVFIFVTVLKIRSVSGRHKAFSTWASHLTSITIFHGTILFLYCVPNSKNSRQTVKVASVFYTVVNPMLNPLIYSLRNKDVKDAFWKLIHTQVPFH
OR5F1 (Homo sapiens), sequence (O95221 whole entry): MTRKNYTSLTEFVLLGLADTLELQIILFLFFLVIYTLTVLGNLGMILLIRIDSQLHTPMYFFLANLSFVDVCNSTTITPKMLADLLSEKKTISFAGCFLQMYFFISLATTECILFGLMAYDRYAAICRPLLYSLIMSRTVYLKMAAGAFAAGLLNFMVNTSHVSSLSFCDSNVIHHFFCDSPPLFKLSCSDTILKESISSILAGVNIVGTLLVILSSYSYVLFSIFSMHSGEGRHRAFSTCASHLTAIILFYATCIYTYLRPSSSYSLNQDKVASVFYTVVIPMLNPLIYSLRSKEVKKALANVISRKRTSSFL
OR5D13 (Homo sapiens), sequence (Q8NGL4 whole entry): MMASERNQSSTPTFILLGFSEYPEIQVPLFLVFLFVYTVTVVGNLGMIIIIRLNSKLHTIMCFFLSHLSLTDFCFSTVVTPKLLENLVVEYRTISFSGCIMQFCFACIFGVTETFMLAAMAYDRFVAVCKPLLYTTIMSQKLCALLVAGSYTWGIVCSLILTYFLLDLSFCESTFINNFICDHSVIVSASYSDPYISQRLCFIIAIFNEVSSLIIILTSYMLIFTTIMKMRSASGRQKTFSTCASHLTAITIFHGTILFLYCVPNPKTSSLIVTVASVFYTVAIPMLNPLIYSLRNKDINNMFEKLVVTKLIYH
OR5H15 (Homo sapiens), sequence (A6NDH6 whole entry): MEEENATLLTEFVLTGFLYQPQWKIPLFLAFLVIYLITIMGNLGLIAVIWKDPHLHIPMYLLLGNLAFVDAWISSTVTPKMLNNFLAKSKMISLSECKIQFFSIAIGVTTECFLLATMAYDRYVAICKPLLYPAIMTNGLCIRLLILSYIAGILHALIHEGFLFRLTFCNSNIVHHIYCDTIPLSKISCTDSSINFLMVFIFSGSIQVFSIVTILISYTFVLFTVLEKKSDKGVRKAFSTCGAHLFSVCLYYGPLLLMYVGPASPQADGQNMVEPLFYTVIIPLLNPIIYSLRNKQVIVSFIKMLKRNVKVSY
OR5H14 (Homo sapiens), sequence (A6NHG9 whole entry): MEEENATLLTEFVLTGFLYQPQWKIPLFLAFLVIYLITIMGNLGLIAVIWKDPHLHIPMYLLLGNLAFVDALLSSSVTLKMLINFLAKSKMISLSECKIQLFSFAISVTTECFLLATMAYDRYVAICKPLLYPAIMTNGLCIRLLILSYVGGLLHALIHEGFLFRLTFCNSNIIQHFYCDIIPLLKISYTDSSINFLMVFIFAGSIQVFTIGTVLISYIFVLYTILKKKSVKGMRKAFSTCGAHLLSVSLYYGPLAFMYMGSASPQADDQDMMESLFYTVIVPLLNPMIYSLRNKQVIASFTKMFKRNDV
OR5DG A156T, sequence (as listed by the source, stated change not applied): as the sequence (Q8NGK9 whole entry) above, with A156T counted along it
OR5H1 T181N, sequence (as listed by the source, stated change not applied): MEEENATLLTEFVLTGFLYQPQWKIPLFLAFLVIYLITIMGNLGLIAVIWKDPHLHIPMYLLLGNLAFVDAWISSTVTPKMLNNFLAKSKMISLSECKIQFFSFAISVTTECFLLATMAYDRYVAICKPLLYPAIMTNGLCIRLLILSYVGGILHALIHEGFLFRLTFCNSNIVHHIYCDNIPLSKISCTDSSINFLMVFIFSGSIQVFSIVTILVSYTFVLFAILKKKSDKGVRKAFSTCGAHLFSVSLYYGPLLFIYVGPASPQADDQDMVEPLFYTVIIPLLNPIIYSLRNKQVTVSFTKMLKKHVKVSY
OR5H1, sequence (as listed by the source): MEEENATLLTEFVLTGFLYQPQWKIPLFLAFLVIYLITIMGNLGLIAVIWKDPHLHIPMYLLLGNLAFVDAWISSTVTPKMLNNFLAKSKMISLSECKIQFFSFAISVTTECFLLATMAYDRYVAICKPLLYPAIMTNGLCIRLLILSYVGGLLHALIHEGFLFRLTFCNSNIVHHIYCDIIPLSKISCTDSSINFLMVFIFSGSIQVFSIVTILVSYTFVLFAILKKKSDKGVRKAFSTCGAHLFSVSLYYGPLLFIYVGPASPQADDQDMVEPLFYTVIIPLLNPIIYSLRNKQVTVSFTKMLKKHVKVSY
OR5H8 (Homo sapiens), sequence (P0DN80 whole entry): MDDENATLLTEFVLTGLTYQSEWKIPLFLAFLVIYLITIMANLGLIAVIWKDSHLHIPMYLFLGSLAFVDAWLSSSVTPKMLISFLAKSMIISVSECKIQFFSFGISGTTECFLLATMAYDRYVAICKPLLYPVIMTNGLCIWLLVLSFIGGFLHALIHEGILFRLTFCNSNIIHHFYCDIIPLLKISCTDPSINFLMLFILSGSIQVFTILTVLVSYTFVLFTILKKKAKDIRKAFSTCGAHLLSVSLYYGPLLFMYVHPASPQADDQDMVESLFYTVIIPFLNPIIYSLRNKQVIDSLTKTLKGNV
OR5DI, sequence (as listed by the source): as the sequence (Q8NGL1 whole entry) above, with N136D counted along it
OR5H1 (Homo sapiens), sequence (A6NKK0 whole entry): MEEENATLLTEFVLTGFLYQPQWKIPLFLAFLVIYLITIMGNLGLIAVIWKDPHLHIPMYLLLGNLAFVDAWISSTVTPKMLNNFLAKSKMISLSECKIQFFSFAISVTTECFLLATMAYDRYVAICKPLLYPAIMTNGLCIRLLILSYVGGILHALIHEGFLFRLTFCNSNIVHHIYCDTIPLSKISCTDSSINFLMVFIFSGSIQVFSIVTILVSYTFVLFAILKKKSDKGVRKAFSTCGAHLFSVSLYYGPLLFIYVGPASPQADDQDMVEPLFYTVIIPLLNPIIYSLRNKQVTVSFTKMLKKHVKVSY
OR5DD C62Y, sequence (as listed by the source, stated change not applied): as the sequence (Q8NGL4 whole entry) above, with C62Y counted along it
OR5G3 (Homo sapiens), sequence (P0C626 whole entry): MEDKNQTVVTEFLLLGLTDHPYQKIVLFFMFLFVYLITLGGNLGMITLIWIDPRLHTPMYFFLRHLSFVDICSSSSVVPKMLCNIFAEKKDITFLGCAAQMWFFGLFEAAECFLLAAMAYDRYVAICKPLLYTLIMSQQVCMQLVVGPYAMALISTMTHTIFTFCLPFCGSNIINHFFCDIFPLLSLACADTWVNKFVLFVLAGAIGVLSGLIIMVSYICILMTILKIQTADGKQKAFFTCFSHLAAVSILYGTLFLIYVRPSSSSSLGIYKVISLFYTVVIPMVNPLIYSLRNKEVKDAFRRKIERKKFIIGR
OR5F1, sequence (as listed by the source): as the sequence (O95221 whole entry) above, with S294N counted along it

C=CCOC(=O)Cc1ccccc1
not listed: OR5G3 (Homo sapiens) | OR5H8 (Homo sapiens)
inactive: all other assays above

Cc1c([N+](=O)[O-])c(C)c([N+](=O)[O-])c(C(C)(C)C)c1[N+](=O)[O-]
inactive: OR5D13 (Homo sapiens) | OR5D14 (Homo sapiens) | OR5D16 (Homo sapiens) | OR5D18 (Homo sapiens) | OR5F1 (Homo sapiens) | OR5G3 (Homo sapiens) | OR5H14 (Homo sapiens) | OR5H15 (Homo sapiens) | OR5H2 | OR5H6 (Homo sapiens) | OR5H8 (Homo sapiens)
